Measured values from ChEMBL document CHEMBL4138044, “Withaferin A induces cell death and differentiation in multiple myeloma cancer stem cells” (Medchemcomm, 2017).
Activity calls are given as the source filed them. The rule behind the calls is not given here.

What was measured:
[1] = Cytotoxicity against human RPMI18226 cells assessed as cell viability at 1.25 uM after 24 hrs by calcein AM/ethidium homodimer staining-based flow cytometric method (reference value: 67.7%); type: functional; settings: RPMI18226, 24 h, read-out: Activity
[2] = system: Multiple myeloma cancer stem cell; test: Cell cycle arrest in human multiple myeloma cancer stem cells assessed as accumulation at G1 phase at 0.62 uM […] by FxCycle violet staining-based flow cytometric method (reference value: 45.1%); type: functional
Outline: (§1)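 Cells treated 24 h with vehicle or WFA; MM-CSCs were seeded at 100 000 per well and left to adhere 24 h first, RPMIs seeded at 300 000 per well and treated at once. Floating and adherent cells fixed and permeabilized, adjusted to 10^6 cells/mL in PBS, then stained with FxCycle DNA dye for 30 min at room temperature. Flow cytometry; ≥3 independent experiments, mean ± SEM.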

RPMI-8226 (Homo sapiens) [3] = test: Cell cycle arrest in human RPMI-8226 cells assessed as accumulation at S phase at 0.62 uM […] by FxCycle violet staining-based flow cytometric method (reference value: 40.9%)
[4] = system: Multiple myeloma cancer stem cell; test: Induction of differentiation of human multiple myeloma cancer stem cells assessed as downregulation of SOX2 mRNA expression at 0.31 to 5 uM after 24 hrs by qPCR method; type: functional, cell-based
Outline: (§2)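 MM-CSCs treated with vehicle or increasing WFA concentrations for 24 h. Relative mRNA levels of the stemness markers then measured; mean ± SEM of 3 independent experiments, one-way ANOVA with Bonferroni test.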

[5] = Cell cycle arrest in human […] cells assessed as accumulation at sub-G1 phase at 2.5 uM […] by FxCycle violet staining-based flow cytometric method (reference value: 10.8%); type: functional; outline: as §1
[6] = system: Multiple myeloma cancer stem cell; test: Induction of differentiation of human multiple myeloma cancer stem cells assessed as downregulation of MSI2 mRNA expression at 0.31 to 5 uM after 24 hrs by qPCR method; type: functional, cell-based; outline: as §2
[7] = system: Multiple myeloma cancer stem cell; test: Cytotoxicity against human multiple myeloma cancer stem cells assessed as decrease in cell viability after 24 hrs by calcein AM/ethidium homodimer staining-based flow cytometric method; type: functional
[8] = system: Multiple myeloma cancer stem cell; test: Induction of morphological changes in human multiple myeloma cancer stem cells assessed as cell enlargement at 0.62 uM after 24 hrs by phalloidin/DAPI staining-based assay; type: functional
Outline: (§3)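 MM-CSCs seeded at 5000 cells/well and allowed to adhere 24 h, then treated with increasing WFA for 24 h. Fixed in 4% paraformaldehyde for 10 min, permeabilized with 0.1% Triton X-100 for 5 min, stained with 5 U/mL phalloidin for 20 min and 1 μg/mL DAPI for 5 min at room temperature. Imaged; cell area and circularity quantified; 3 experiments.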

[9] = Cytotoxicity against human CD34-positive hematopoietic stem cells assessed as decrease in cell viability at <5 uM after 24 hrs by calcein AM/ethidium homodimer staining-based flow cytometric method
Homo sapiens [10] = species: Homo sapiens; test: Cell cycle arrest in human […] cells assessed as accumulation at sub-G1 phase […] by FxCycle violet staining-based flow cytometric method; type: functional; outline: as §1
[11] = system: Multiple myeloma cancer stem cell; test: Induction of differentiation of human multiple myeloma cancer stem cells assessed as downregulation of CD166 mRNA expression at 0.31 to 5 uM after 24 hrs by qPCR method; type: functional, cell-based; outline: as §2
Homo sapiens [12] = species: Homo sapiens; test: Cytotoxicity against human RPMI18226 cells assessed as increase in dead cells at 1.25 uM after 24 hrs by calcein AM/ethidium homodimer staining-based flow cytometric method (reference value: 21.4%); type: functional, cell-based
[13] = system: Multiple myeloma cancer stem cell; test: Cell cycle arrest in human multiple myeloma cancer stem cells assessed as accumulation at G1 phase at 1.25 uM […] by FxCycle violet staining-based flow cytometric method (reference value: 45.1%); type: functional; outline: as §1
Homo sapiens [14] = species: Homo sapiens; test: Induction of apoptosis in human […] cells assessed as increase in late apoptotic cells at 1.25 uM after 24 hrs by annexin V/propidium iodide staining-based flow cytometric method; type: functional, cell-based
Outline: (§4)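 Annexin V/propidium iodide apoptosis staining after 24 h WFA. MM-CSCs adhered 24 h before treatment; RPMIs treated immediately after seeding at 300 000 per well. Floating and adherent cells washed, adjusted to 10^6 cells/mL, stained 15 min at room temperature, flow cytometry separating viable, early and late apoptotic cells; ≥3 independent experiments, mean ± SEM.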

[15] = system: Multiple myeloma cancer stem cell; test: Induction of differentiation of human multiple myeloma cancer stem cells assessed as upregulation of CD44 mRNA expression at 0.31 to 5 uM after 24 hrs by qPCR method; type: functional, cell-based; outline: as §2
[16] = system: Multiple myeloma cancer stem cell; test: Cytotoxicity against human multiple myeloma cancer stem cells assessed as dying cells at 10 uM after 24 hrs by calcein AM/ethidium homodimer staining-based flow cytometric method (reference value: 3.6%); type: functional
[17] = Cell cycle arrest in human […] cells assessed as accumulation at G2/M phase at 1.25 uM […] by FxCycle violet staining-based flow cytometric method (reference value: 20.2%); type: functional; outline: as §1
[18] = system: Multiple myeloma cancer stem cell; test: Induction of morphological changes in human multiple myeloma cancer stem cells assessed as appearance of larger cytoplasmic area at 1.25 uM after 24 hrs by phalloidin/DAPI staining-based assay; type: functional; outline: as §3
RPMI-8226 (Homo sapiens) [19] = test: Cell cycle arrest in human RPMI-8226 cells assessed as accumulation at S phase at 1.25 uM […] by FxCycle violet staining-based flow cytometric method (reference value: 40.9%)
[20] = system: Multiple myeloma cancer stem cell; test: Antimigratory activity in human multiple myeloma cancer stem cells at 0.62 to 1.25 uM after 24 hrs by scratch assay; type: functional, cell-based
Outline: (§5)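 MM-CSCs seeded at 100 000 cells per well, grown 24 h to a confluent monolayer, scratched with a pipette tip and imaged at 0 h. Cells then treated with increasing WFA concentrations for 24 h and the same spot re-imaged. Percent unfilled space = scratch width at 24 h / width at 0 h × 100; recovery = 100 − unfilled. 3 independent experiments.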

Homo sapiens [21] = species: Homo sapiens; test: Cytotoxicity against human RPMI18226 cells assessed as decrease in cell viability after 24 hrs by calcein AM/ethidium homodimer staining-based flow cytometric method; type: functional
[22] = system: Multiple myeloma cancer stem cell; test: Antimigratory activity in human multiple myeloma cancer stem cells at 2.5 uM after 24 hrs by scratch assay; type: functional, cell-based; outline: as §5
Homo sapiens [23] = species: Homo sapiens; test: Induction of apoptosis in human […] cells assessed as decrease in viable cells at 1.25 uM after 24 hrs by annexin V/propidium iodide staining-based flow cytometric method; type: functional, cell-based; outline: as §4
[24] = Cytotoxicity against human CD34-positive hematopoietic stem cells assessed as decrease in cell viability at 10 uM after 24 hrs by calcein AM/ethidium homodimer staining-based flow cytometric method
[25] = system: Multiple myeloma cancer stem cell; test: Induction of morphological changes in human multiple myeloma cancer stem cells assessed as appearance of epithelial/lymphoblastic-like morphology at 0.62 uM after 24 hrs by phalloidin/DAPI staining-based assay; type: functional; outline: as §3
[26] = Cell cycle arrest in human […] cells assessed as accumulation at sub-G1 phase at 0.62 uM […] by FxCycle violet staining-based flow cytometric method (reference value: 10.8%); type: functional; outline: as §1
[27] = system: Multiple myeloma cancer stem cell; test: Cell cycle arrest in human multiple myeloma cancer stem cells assessed as accumulation at G1 phase at 2.5 uM […] by FxCycle violet staining-based flow cytometric method (reference value: 45.1%); type: functional; outline: as §1
[28] = system: Multiple myeloma cancer stem cell; test: Induction of morphological changes in human multiple myeloma cancer stem cells assessed as appearance in spherical shape at 1.25 uM after 24 hrs by phalloidin/DAPI staining-based assay; type: functional; outline: as §3
[29] = system: Multiple myeloma cancer stem cell; test: Cytotoxicity against human multiple myeloma cancer stem cells assessed as cell viability at 2.5 uM after 24 hrs by calcein AM/ethidium homodimer staining-based flow cytometric method (reference value: 95.7%); type: functional; settings: read-out: Activity
[30] = system: Multiple myeloma cancer stem cell; test: Induction of morphological changes in human multiple myeloma cancer stem cells assessed as appearance in circular shape at 0.62 uM after 24 hrs by phalloidin/DAPI staining-based assay; type: functional; outline: as §3
[31] = Cell cycle arrest in human […] cells assessed as accumulation at sub-G1 phase at 1.25 uM […] by FxCycle violet staining-based flow cytometric method (reference value: 10.8%); type: functional; outline: as §1
[32] = system: Multiple myeloma cancer stem cell; test: Induction of differentiation of human multiple myeloma cancer stem cells assessed as downregulation of CD151 mRNA expression at 0.31 to 5 uM after 24 hrs by qPCR method; type: functional, cell-based; outline: as §2
[33] = system: Multiple myeloma cancer stem cell; test: Induction of differentiation of human multiple myeloma cancer stem cells assessed as upregulation of Kit mRNA expression at 0.31 to 5 uM after 24 hrs by qPCR method; type: functional, cell-based; outline: as §2
[34] = system: Multiple myeloma cancer stem cell; test: Cytotoxicity against human multiple myeloma cancer stem cells assessed as cell viability at 10 uM after 24 hrs by calcein AM/ethidium homodimer staining-based flow cytometric method (reference value: 95.7%); type: functional; settings: read-out: Activity
RPMI-8226 (Homo sapiens) [35] = test: Cell cycle arrest in human RPMI-8226 cells assessed as accumulation at S phase at 2.5 uM […] by FxCycle violet staining-based flow cytometric method (reference value: 40.9%)
[36] = Cell cycle arrest in human […] cells assessed as accumulation at G1 phase at 1.25 uM […] by FxCycle violet staining-based flow cytometric method (reference value: 28.2%); type: functional; outline: as §1
[37] = system: Multiple myeloma cancer stem cell; test: Cell cycle arrest in human multiple myeloma cancer stem cells assessed as accumulation at G2/M phase at 2.5 uM […] by FxCycle violet staining-based flow cytometric method (reference value: 22.9%); type: functional; outline: as §1
[38] = system: Multiple myeloma cancer stem cell; test: Induction of apoptosis in human multiple myeloma cancer stem cells assessed as increase in late apoptotic cells at 5 uM after 24 hrs by annexin V/propidium iodide staining-based flow cytometric method; type: functional; outline: as §4
[39] = system: Multiple myeloma cancer stem cell; test: Cytotoxicity against human multiple myeloma cancer stem cells assessed as dead cells at 10 uM after 24 hrs by calcein AM/ethidium homodimer staining-based flow cytometric method (reference value: 0.7%); type: functional
[40] = system: Multiple myeloma cancer stem cell; test: Antiproliferative activity against human multiple myeloma cancer stem cells after 72 hrs by MTT assay; type: functional, cell-based
Outline: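 MM-CSCs plated at 5000 cells/well and allowed to adhere 24 h, then exposed to 0–10 μM WFA for 72 h. MTT added for 2 h. Growth taken as absorbance relative to vehicle-control wells ×100. IC50 fitted from at least five concentrations; mean of three independent experiments ± SEM.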

[41] = Cytotoxicity against human RPMI18226 cells assessed as cell viability at 10 uM after 24 hrs by calcein AM/ethidium homodimer staining-based flow cytometric method (reference value: 67.7%); type: functional; settings: RPMI18226, 24 h, read-out: Activity
[42] = Cytotoxicity against human RPMI18226 cells assessed as dead cells at 10 uM after 24 hrs by calcein AM/ethidium homodimer staining-based flow cytometric method (reference value: 21.4%); type: functional
[43] = system: Multiple myeloma cancer stem cell; test: Induction of apoptosis in human multiple myeloma cancer stem cells assessed as decrease in viable cells at 5 uM after 24 hrs by annexin V/propidium iodide staining-based flow cytometric method; type: functional; outline: as §4
[44] = Antiproliferative activity against human […] cells after 72 hrs by XTT assay; type: functional, cell-based
Outline: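 RPMI 8226 cells in RPMI 1640 with 10% FBS, plated at 15 000 cells/well and treated immediately with 0–10 μM WFA for 72 h. XTT added for 4 h. Growth as absorbance relative to vehicle control ×100. IC50 fitted from at least five concentrations; mean of three independent experiments ± SEM.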

[45] = system: Multiple myeloma cancer stem cell; test: Cell cycle arrest in human multiple myeloma cancer stem cells assessed as accumulation at G2/M phase at 1.25 uM […] by FxCycle violet staining-based flow cytometric method (reference value: 22.9%); type: functional; outline: as §1

With CC1=C(CO)C(=O)O[C@@H]([C@@H](C)[C@H]2CC[C@H]3[C@@H]4C[C@H]5O[C@]56[C@@H](O)C=CC(=O)[C@]6(C)[C@H]4CC[C@]23C)C1 [WITHAFERIN A] the viability at 1.25 µM [1] was 32.1%, the Activity [2] was 21.5% and the Activity (RPMI-8226 (Homo sapiens) [3]) was 31.7%. For the same molecule, the Activity [4] was “Active”, the Activity [5] was 21.5% and the Activity [6] was “Active”. The Activity [7] was “Dose-dependent effect”, the Activity [8] was “Active” and the Activity [9] was “Non-Toxic”. The Activity (Homo sapiens [10]) was “Dose-dependent effect”, the Activity [11] was “Active” and the Activity (Homo sapiens [12]) was “Active”. For the same molecule, the Activity [13] was 15.5%, the Activity (Homo sapiens [14]) was “Active” and the Activity [15] was “Active”. For the same molecule, the Activity [16] was 31.5%, the Activity [17] was 28.4% and the Activity [18] was “Active”. The Activity (RPMI-8226 (Homo sapiens) [19]) was 29.4%, the Activity [20] was “inactive” and the Activity (Homo sapiens [21]) was “Dose-dependent effect”. The Activity [22] was “Active”, the Activity (Homo sapiens [23]) was “Active” and the Activity [24] was “Toxic”. For the same molecule, the Activity [25] was “Active”, the Activity [26] was 15.6% and the Activity [27] was 19.5%. The Activity [28] was “Active”, the viability at 2.5 µM [29] was 64.6% and the Activity [30] was “Active”. The Activity [31] was 23.1%, the Activity [32] was “Active” and the Activity [33] was “Active”. For the same molecule, the viability at 10 µM [34] was 12.1%, the Activity (RPMI-8226 (Homo sapiens) [35]) was 34% and the Activity [36] was 19.1%. The Activity [37] was 61.4%, the Activity [38] was “Active” and the Activity [39] was 56.4%. It also gave an IC50 [40] of 650 nM, a viability at 10 µM [41] of 8.2% and an Activity [42] of 87%. For the same molecule, the Activity [43] was “Active”, the IC50 [44] was 224 nM and the Activity [45] was 59.6%.
